Assay outcomes deposited in PubChem by several laboratories.
Most compounds without a hit are left out; they make up all but 3.8% or so of the library.
TMEM16A inh – TMEM16A chloride channel inhibitors, primary screen, cell-based, HTS | normalized B-score (activity score, 25-100; higher = stronger inhibition) at 10 µM | HEK293 TMEM16A/YFP iodide influx fluorescence, ionomycin | 310,000 tested, 1.2% active | Anoctamin-1 (Mus musculus), Q8BHY3;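 active means ratio plate-corrected score three or more library SD toward inhibition, starting fluorescence score within five deviations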;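 further: score derived from kinetic fluorescence span divided by baseline fluorescence per well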
CSC inhib – cancer stem cell viability inhibitors, primary screen, luminescence; cancer stem cell-like cells viability; inhibition, % at 7.5 µM; 300,000 tested, 1.1% active; AID 2717, 2010; in the data active means inhibition above about 75%; tested in HMLE shEcad cells
MC4R ag barr – MC4R agonists recruiting beta-arrestin, primary screen, cell-based, luminescence, agonist arm of biased-ligand search | Melanocortin receptor 4 (Homo sapiens), P32245 | activation, % at 8.9 µM | AID 540308, 2011 | 360,000 tested, 0.98% active | U2OS MC4R beta-arrestin complementation; percent of melanotan II response, DMSO zero;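 active means activation above a per-plate cutoff, the mean activation of sample wells on that plate plus 3 SD, cut at about 8% in these data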
TMEM16A act – TMEM16A chloride channel activators or potentiators, primary screen, cell-based, HTS; 340,000 tested, 0.3% active; B-score at 10 µM; HEK293 TMEM16A/YFP-H148Q/I152L, iodide quench fluorescence; stronger effect = lower value; Anoctamin-1 (Mus musculus), Q8BHY3;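 active means fluorescence-ratio B-score plate-corrected deviation score at least 3 library SD below zero, with starting fluorescence score within 5 deviations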;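 further: channel opened by trigger with iodide after compound preincubation; score built on the fluorescence ratio of max minus min over baseline; more negative score means more quench and so TMEM16A activation or potentiation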
Beta cell apopt – inhibitors of cytokine-induced beta cell apoptosis, primary screen, luminescence; INS-1E cytokine-induced death, ATP luminescence, 48 h; percent of positive-control rescue, neutral wells zero; protection from apoptosis, % (test concentration not listed); 300,000 tested, 0.8% active; AID 435005, 2010;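 active means Every replicate reaches about 75%, or at least half do and their mean reaches it too, limit read from the data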;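 further: 0% = cytokine-treated negative control wells and 100% = positive control rescue; higher means more ATP so stronger rescue from cytokine killing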
MC4R antag cAMP – MC4R antagonists of cAMP signaling, primary screen, cell-based, TR-FRET, antagonist arm of biased-ligand search | Melanocortin receptor 4 (Homo sapiens), P32245 | MC4R-expressing cells, MTII-stimulated cAMP, LANCE TR-FRET | inhibition, % at 6.5 µM | 360,000 tested, 0.48% active;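 active means inhibition above its plate's cutoff, the mean of tested wells on that plate plus 3 SD, cut at about 29% in these data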;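 further: 0% = Melanotan II alone and 100% = Melanotan II plus saturating MCL0020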
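system = U2OS cells with stable human MC4R expression | also added = Melanotan II challenge after compound preincubation | dosing = one concentration, 6.5 µM nominal | incubation = compound 30 min, challenge 1 h, detection 1 h | measured by = TR-FRET with Eu-cAMP and labeled anti-cAMP, 671 nm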
MC4R barr conf – MC4R beta-arrestin agonists, retest, confirmation, cell-based, luminescence, U2OS; shares compounds with MC4R ag barr; U2OS MC4R beta-arrestin recruitment; scaled DMSO 0%, Melanotan II 100%; activation, % at 8.9 µM; 2,400 tested, 31% active; AID 602192, 2012;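 active means mean activation across replicates above the hit cutoff set in the earlier primary screen, cut at about 8% in these data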
MOR-DOR barr ag – agonists of MOR-DOR heterodimerization, counter-screen for MC4R biased agonist project, cell-based, luminescence; shares compounds with MC4R ag barr; U2OS PathHunter beta-arrestin, beta-gal luminescence; percent of deltorphin B response, DMSO zero; activation, % at 9.2 µM; 2,400 tested, 5.8% active; AID 602194, 2012;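 active means mean activation across replicates exceeds the hit threshold derived in the earlier primary screen, cut at about 18% in these data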;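 further: 100% = deltorphin B at 0.9 µM final and 0% = DMSO alone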
Target sequence (P35372 whole entry, looked up): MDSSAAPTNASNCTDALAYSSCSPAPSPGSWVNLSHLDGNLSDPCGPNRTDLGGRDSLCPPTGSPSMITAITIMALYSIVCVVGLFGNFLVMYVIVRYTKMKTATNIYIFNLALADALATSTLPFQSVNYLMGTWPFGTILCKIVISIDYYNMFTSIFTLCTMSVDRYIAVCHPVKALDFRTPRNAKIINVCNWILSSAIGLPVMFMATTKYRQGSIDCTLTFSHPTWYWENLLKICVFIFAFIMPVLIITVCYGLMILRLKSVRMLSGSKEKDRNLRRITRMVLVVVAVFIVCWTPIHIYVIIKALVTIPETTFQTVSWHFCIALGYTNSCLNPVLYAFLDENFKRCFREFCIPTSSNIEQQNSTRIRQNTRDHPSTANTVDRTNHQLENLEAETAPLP
Target sequence (P41143 whole entry, looked up): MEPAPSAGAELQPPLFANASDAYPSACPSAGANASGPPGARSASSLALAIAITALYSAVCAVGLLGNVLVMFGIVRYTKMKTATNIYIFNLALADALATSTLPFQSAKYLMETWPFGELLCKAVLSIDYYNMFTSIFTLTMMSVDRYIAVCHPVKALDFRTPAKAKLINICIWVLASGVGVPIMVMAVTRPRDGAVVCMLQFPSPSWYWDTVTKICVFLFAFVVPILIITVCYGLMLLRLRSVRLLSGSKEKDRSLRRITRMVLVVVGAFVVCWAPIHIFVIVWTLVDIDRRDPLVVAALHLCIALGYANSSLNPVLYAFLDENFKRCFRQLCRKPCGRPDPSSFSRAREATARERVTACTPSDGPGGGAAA
An asterisk follows results filed as active; i = inactive; nt = no result shown.

SMILES	TMEM16A inh	CSC inhib	MC4R ag barr	TMEM16A act	Beta cell apopt	MC4R antag cAMP	MC4R barr conf	MOR-DOR barr ag
O=C1COc2ccc(S(=O)(=O)N3CCN(c4cccc(Cl)c4)CC3)cc2N1	i	4.9	9.6*	i	2.7	-1.1	3.6	9.5
COc1ccc(CC(=O)NCc2cccc(Cl)c2)cc1S(=O)(=O)N1CCOCC1	nt	nt	-0.5	nt	nt	0.8	nt	nt
Cc1cc(C(=O)Nc2sc3c(c2C#N)CCC(C(C)(C)C)C3)no1 (centres undefined)	i	-2.7	9.9*	i	11.9	-5.3	-1.8	3.0
COc1ccc(NC(=O)[C@@H]2CC=C[C@@H]3CCN(Cc4ccc(Cl)c(Cl)c4)C(=O)[C@@H]32)cc1	i	-8.7	12.9*	i	-3.3	4.4	10.9*	2.8
CCCCCc1ccc(OCCCC[n+]2ccccc2)c(CCCCC)c1	i	1.8	10.4*	i	86.5*	15.6	8.3*	1.7
Cc1cccc(OCC(=O)Nc2cccc(-c3nnc(-c4ccccc4)o3)c2)c1C	i	2.5	30.2*	i	1.2	6.6	15.1*	11.9
CC(=O)c1cccc(N/C=C\c2nnnn2-c2ccc(F)cc2)c1	i	3.5	15.8*	i	1.3	1.8	6.0	3.4
CC1=CC(C)(C)n2c(O)c(N=NC(N)=S)c3cc(C)cc1c32	i	-2.2	15.5*	i	8.3	-1.7	13.7*	4.7
FC(F)(F)c1cccnc1Oc1ccc(C2=NCCS2)cc1	i	9.1	41.8*	i	nt	2.5	24.2*	7.2
COc1cc(CNC(=O)Nc2nc(C(N)Cc3ccc(C(F)(F)F)cc3)cs2)cc(OC)c1OC (centres undefined)	nt	nt	10.3*	nt	nt	-1.5	1.3	3.8
CC(C)C(C)NC(=O)CSc1nnc(-c2c[nH]c3ccccc23)o1 (centres undefined)	i	-10.1	0.8	i	6.5	-3.2	nt	nt
O=C(COC(=O)c1cccc(S(=O)(=O)N2CCCCCC2)c1)NCc1ccc(Cl)cc1	nt	nt	9.8*	i	nt	-0.3	1.9	3.2
CCCCCCCOC(=O)C[N+](C)(C)CCOC1CC2CCC1(C)C2(C)C (centres undefined)	nt	nt	11.6*	i	nt	-4.6	17.8*	11.9
CCC(C)c1ccc2oc(-c3ccc(NC(=O)Cn4cnc5c(=O)n(C)c(=O)n(C)c54)cc3)nc2c1 (centres undefined)	i	17.7	14.1*	i	13.1	23.8	8.6*	nt
CCCCN1C(=O)C(C#N)CC2=C1CC(C)(C)CC2=O (centres undefined)	nt	nt	0.0	nt	nt	5.6	nt	nt
COc1ccc(-n2c(-c3ccc(Br)cc3)c[n+]3c2SC(C)C3)cc1 (centres undefined)	i	nt	-0.7	i	nt	12.6	nt	nt
COCCN(C(=O)CSc1nnc(-c2ccccc2F)o1)c1c(N)n(Cc2ccccc2)c(=O)[nH]c1=O	nt	nt	-2.0	nt	nt	14.0	nt	nt
COc1ccc(Cl)cc1NC(=O)c1c(-c2ccccc2)noc1C	i	-15.0	27.5*	i	2.1	-0.6	-0.1	3.5
CCOC(=O)Nc1ccc2c(c1)N(C(=O)CCN(C)C)c1ccccc1CC2	i	10.6	1.3	i	1.1	1.5	nt	nt
Cn1c(=O)oc2cc(S(=O)(=O)N3CCN(c4cccc(Cl)c4)CC3)ccc21	i	-7.7	10.6*	i	-0.6	-2.0	0.1	4.3
O=c1cc(-c2ccc(O)cc2)oc2c1ccc1ccccc12	nt	24.5	49.9*	i	-5.7	-3.2	3.5	3.6
Nc1c2nc(-c3ccccc3)[nH]c(=O)c2nc(=O)n1-c1ccccc1	i	-0.3	14.6*	i	4.5	12.6	6.0	7.0
Cc1ccccc1-c1cc(C(=O)NCc2ccco2)n(CC2CC(c3cccnc3)=NO2)n1 (centres undefined)	nt	21.1	1.5	i	-3.5	0.8	nt	nt
O=C(COc1ccc2ccccc2c1)Nc1ccc2c3c(cccc13)CC2	i	16.0	34.4*	i	0.4	-5.7	7.5	3.7
CSc1ccc(/C=C(/Sc2nnc(-c3ccccc3)o2)C(=O)O)cc1	i	1.5	22.0*	i	9.5	15.0	1.4	3.5
SMILES	TMEM16A inh	CSC inhib	MC4R ag barr	TMEM16A act	Beta cell apopt	MC4R antag cAMP	MC4R barr conf	MOR-DOR barr ag
Cc1ccc(NC(=O)c2ccc(NCC3CCCO3)c([N+](=O)[O-])c2)cc1Cl (centres undefined)	i	7.1	33.9*	i	nt	-1.8	12.6*	20.5*
CCC(=O)Nc1cccc(-c2nc3ccccc3o2)c1	i	-6.2	-2.2	i	-2.7	-4.9	nt	nt
CN(C)S(=O)(=O)c1cccc(NC(=O)CNc2cccc(S(=O)(=O)N3CCCCC3)c2)c1	nt	nt	0.1	nt	nt	-1.5	nt	nt
CC1(C)Oc2ccc3ccc(=O)oc3c2/C(=C/Nc2ccccc2)C1=O	i	-2.6	9.8*	i	7.2	20.6	2.5	3.1
CCOc1ccc(N)c(SSc2cc(OCC)ccc2N)c1	i	-3.3	10.8*	i	-0.9	5.2	1.8	7.9
CCCCCc1ccc(-c2cn(Cc3ccc(C)cc3)nn2)cc1	i	-4.6	3.1	i	4.4	4.7	nt	nt
O=C(c1ccc(Cl)cc1)N1CCc2c([nH]c3ccccc23)C1C(F)(F)F (centres undefined)	i	7.5	9.8*	i	-5.4	17.5	1.3	8.1
c1ccc(-c2cc(-c3nnc4n3N=C(c3ccc5ccccc5c3)CS4)[nH]n2)cc1	i	92.3*	31.6*	i	11.4	1.4	14.4*	4.7
COC(=O)c1ccc2c(=O)[nH]c(CSc3nc(-c4ccc(F)cc4)cs3)nc2c1	i	nt	10.4*	i	nt	14.3	-1.3	1.1
CCC(C)c1ccc(N(C(=O)c2ccco2)C(C(=O)NC2CCCC2)c2cccnc2)cc1 (centres undefined)	i	-0.9	0.0	i	-1.4	14.6	nt	nt
O=C(Nc1ccc(F)c(Cl)c1)C1Cc2c(-c3ccc4c(c3)OCO4)ccnc2O1 (centres undefined)	nt	nt	0.9	nt	nt	5.8	nt	nt
O=C(NCc1nc2ccccc2[nH]1)C1=C[C@@H](c2ccc(C(F)(F)F)cc2)C[C@@H](OCc2ccc(CO)cc2)O1	i	-10.3	1.2	i	1.2	12.3	nt	nt
